Screening results as filed in PubChem BioAssay.
TDP2 absorb – TDP2 (human) inhibition, absorbance primary screen. O95551. recombinant TDP2, T5PNP hydrolysis, p-nitrophenol absorbance 415 nm. inhibition, % at 12.8 µM. hit rate 0.34% among 370,000. AID 720702;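 active means inhibition above the mean of all tested compounds plus 3 SD, set per campaign, cut at about 25% in these data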;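 further: 0% = DMSO with enzyme and 100% = buffer with substrate but no TDP2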
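Incubation: 2 h at 37 °C; Test system: recombinant human TDP2; Quantity: enzyme 120 nM; Read-out basis: percent inhibition; Medium: 50 mM Tris-HCl pH 7.5 with Mg2+, KCl, DTT, BSA; Repeats: single replicate; Compound: 12.8 µM single point, 1% DMSO; Signal: epi absorbance; Reagent: 5 mM T5PNP chromogenic substrate; Benchmarks: no-enzyme high, DMSO-plus-enzyme low.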
HTRA1 inh – inhibitors of human serine peptidase HTRA1; Q92743; recombinant HTRA1, FP-rhodamine activity-based probe, fluorescence polarization; inhibition, % at 5.96 µM; hit rate 0.5% among 340,000; in the data active means inhibition above about 36%;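 further: 0% = enzyme with DMSO and 100% = wells lacking enzyme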
TCR-CD3 inh – blocks the human TCR-CD3 interaction; TAMRA-labeled TCR probe fluorescence, biochemical; inhibition, % at 9.4 µM; hit rate 0.37% among 360,000; AID 651800; in the data active means inhibition above about 19%;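 further: recombinant mutant TCR 2C K166C tagged with TAMRA read by polarization; 0% = receptor in buffer alone and 100% = receptor with positive control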
mABHD4 FP – inhibits mouse alpha/beta hydrolase domain 4. hit rate 0.54% among 370,000. purified mABHD4, FP-Rh probe fluorescence polarization. inhibition, % at 8.92 µM. Q8VD66;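 active means inhibition exceeding the mean over every tested compound plus 3 SD, cut at about 30% in these data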;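 further: 0% = plate median of compound wells and 100% = S159A mutant with DMSO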
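Test system: mABHD4 protein; Read-out basis: % inhibition; Incubation: 45 min + 60 min at 25 °C; Repeats: single replicate; Technique: fluorescence polarization with parallel and perpendicular emission, 525/598 nm; Compound: 8.92 µM, single dose; Benchmarks: full inhibition S159A mutant plus DMSO, zero as sample-well median.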
PAD4 FP inh – inhibitors of human PAD4; Q9UM07; recombinant PAD4, RCA probe fluorescence polarization; inhibition, % at 6.36 µM; hit rate 0.41% among 330,000; AID 485272;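 active means percent inhibition above a cutoff equal to the mean of all tested compounds plus 3 SD, cut at about 15% in these data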;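 further: 0% = PAD4 with RCA probe and DMSO and 100% = probe without PAD4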
SIAE inh – inhibitors of human sialic acid acetylesterase SIAE. hit rate 0.69% among 370,000. inhibition, % at 9.66 µM. SIAE FP-Rh probe binding, fluorescence polarization;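 active means inhibition above a cutoff: mean of compounds within the control limits plus 3 SD of those, cut at about 17% in these data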;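 further: 0% = plate median of compound wells and 100% = probe without SIAE protein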
Target sequence (Q9HAT2 whole entry, looked up): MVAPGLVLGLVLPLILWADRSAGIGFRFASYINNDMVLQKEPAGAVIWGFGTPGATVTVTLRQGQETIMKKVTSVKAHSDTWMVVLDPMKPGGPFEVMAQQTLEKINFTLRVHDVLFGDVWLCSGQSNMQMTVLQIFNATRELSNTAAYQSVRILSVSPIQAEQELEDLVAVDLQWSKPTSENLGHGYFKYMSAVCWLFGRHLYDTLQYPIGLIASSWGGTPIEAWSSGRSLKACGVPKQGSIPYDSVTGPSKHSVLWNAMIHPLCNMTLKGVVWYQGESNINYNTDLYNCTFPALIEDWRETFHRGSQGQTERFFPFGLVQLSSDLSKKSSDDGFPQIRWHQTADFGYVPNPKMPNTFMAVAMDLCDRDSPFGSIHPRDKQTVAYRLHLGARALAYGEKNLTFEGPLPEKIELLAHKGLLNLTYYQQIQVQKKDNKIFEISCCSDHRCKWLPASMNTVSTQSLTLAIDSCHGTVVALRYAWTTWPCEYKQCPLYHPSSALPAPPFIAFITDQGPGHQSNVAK
PAD4 confirm – PAD4 (human) inhibition, confirmed; shares compounds with PAD4 FP inh; recombinant PAD4, RCA probe fluorescence polarization; inhibition, % at 6.36 µM; hit rate 28% among 1,200;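 active means mean inhibition across replicates above the hit cutoff set by the earlier primary screen, cut at about 15% in these data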;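 further: inhibitors block active-site labeling by the probe so polarization falls; 0% = PAD4 with probe and DMSO and 100% = probe without PAD4 enzyme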
* hit, by the source's call; / = no result given. Compounds with a hit are over-represented: about 2% of the library has one in this group of screens.

SMILES | TDP2 absorb | HTRA1 inh | TCR-CD3 inh | mABHD4 FP | PAD4 FP inh | SIAE inh | PAD4 confirm
CN(C)S(=O)(=O)c1cccc(NC(=O)CSc2ncnc3ccccc23)c1 | 20.2 | 5.5 | 9.0 | -3.2 | 15.1* | -9.5 | 12.3
Cc1nn(-c2ccccc2)c(Cl)c1C1C(C#N)=C(N)Oc2n[nH]c(C)c21 (centres undefined) | 12.2 | 1.9 | 1.9 | -2.9 | -24.8 | -1.9 | /
O=C(OC12CCCN(C1)/C(=C/c1cccnc1)C2)c1ccc(F)cc1 (centres undefined) | 3.7 | / | / | 1.3 | / | -0.7 | /
CCOC(=O)CN(C(=O)CSc1nnc2c(n1)[nH]c1ccc(F)cc12)c1ccccc1 | 8.2 | -43.6 | -4.2 | -15.8 | -4.1 | -17.2 | /
CC(CCc1ccccc1)NC(=O)CNC(=O)COc1ccccc1 (centres undefined) | 13.5 | -2.2 | 8.2 | 4.6 | 29.6* | 5.4 | -2.0
CCOC(=O)C1CCCN(C(=O)c2cc(-c3ccncc3)nc3ccccc23)C1 (centres undefined) | -2.4 | -0.9 | 10.8 | -1.5 | 0.5 | -0.1 | /
CCc1ccccc1Nc1nc2ccccc2n1CC | 3.8 | 0.6 | 1.6 | 0.8 | -0.6 | 6.7 | /
CCn1c(-c2cc(Br)cc(OC)c2O)nc2cc(S(=O)(=O)N(C)C)ccc21 | 3.5 | 10.2 | 6.4 | 0.4 | 17.6* | 0.3 | 22.0*
Cc1ccc(C(=O)OCC(=O)NC(C)c2ccccc2)cc1C (centres undefined) | -9.8 | -2.1 | -1.4 | -1.2 | -3.8 | -2.0 | /
COc1cccc2cc(C(=O)NCCc3ccccc3)oc12 | -3.9 | -4.6 | 0.8 | -10.2 | 16.8* | -4.4 | 13.7
Cc1cccc(-n2c(N)c(C(=O)NCCN3CCOCC3)c3nc4ccccc4nc32)c1 | -2.0 | / | -10.9 | -2.2 | 16.6* | 4.6 | -10.8
Cc1cc2nccnc2cc1C | -4.1 | 2.9 | 0.3 | 1.2 | / | -0.7 | /
Cc1c(NN=C(C#N)C#N)c(=O)n(-c2ccccc2)n1C | 3.4 | -2.4 | -1.1 | 4.2 | -5.5 | 3.5 | /
O=C(CSc1nnc(-c2cccnc2)n1-c1ccccc1)Nc1ccc(OCc2ccccc2)cc1 | 3.5 | / | / | -3.8 | / | -5.4 | /
Cc1n[nH]c(=S)n1/N=C/c1ccc(-c2ccccc2[N+](=O)[O-])o1 | 1.4 | -4.3 | 3.5 | 2.3 | 1.9 | -2.8 | /
Nn1c(SCc2ccccc2)nc2c(cnn2-c2ccccc2)c1=O | 1.2 | -0.9 | -1.5 | 2.2 | 18.4* | -2.1 | 3.4
CC(C)CCc1c(O)nc(SCC(=O)N2CCCCCC2)[nH]c1=O | 10.9 | 2.9 | 6.7 | 1.0 | 16.1* | 11.4 | 2.6
CC(=O)N1CCN(S(=O)(=O)c2ccc3c(c2)oc(=O)n3C)CC1 | -2.5 | / | / | -3.6 | / | 7.9 | /
Cc1[nH]c2ccccc2c1C(C#N)(C#N)C1C(=O)c2ccccc2C1=O | 18.2 | 27.2 | -1.1 | 39.0* | 37.4* | 8.4 | -1.0
CS/C(=N\S(=O)(=O)c1cccs1)NC(=O)CSc1nc2ccccc2s1 | 3.7 | 5.9 | 14.9 | -3.4 | 18.1* | -9.6 | 6.5
COC(=O)c1cccc(NC(=O)CCc2c(C)noc2C)c1 | -5.8 | -8.8 | 1.3 | -1.8 | 31.4* | -9.3 | -0.2
Cc1ccc(NC(=O)Nc2ccc(F)c(Cl)c2)cc1 | -7.7 | -16.9 | -6.3 | -7.5 | -0.2 | -3.8 | /
O=C(Nc1ccccn1)C(=O)N1CCCCC1 | -5.7 | -1.3 | 9.2 | 11.1 | 36.0* | 4.4 | -2.4
CC1c2cccn2CCN1S(=O)(=O)c1ccccc1 (centres undefined) | 3.9 | 0.5 | -1.8 | 5.5 | -2.1 | 5.8 | /
CC1(C(=O)Nc2ccc3c(c2)OCCO3)CN(S(C)(=O)=O)CC(=O)N1Cc1cccc(C(F)(F)F)c1 (centres undefined) | 13.6 | / | 1.4 | -4.9 | / | -6.7 | /
O=C(COC(=O)[C@@H]1CCCN1S(=O)(=O)c1ccc(Cl)cc1)NC12CC3CC(CC(C3)C1)C2 | -7.0 | -28.2 | -0.6 | 5.9 | 2.3 | -2.2 | /
Cc1nc(SCC(=O)NCc2ccccc2)c2oc3ccccc3c2n1 | -3.8 | 6.5 | 3.5 | 4.4 | 21.5* | 8.2 | -5.6
CCOC(=O)N1CCN(S(=O)(=O)c2ccc(C(=O)NNc3nc4c(C)cc(C)cc4s3)cc2)CC1 | 3.9 | / | -10.7 | 15.9 | 5.0 | 7.4 | /
